Results from ChEMBL document CHEMBL3352173, “Optimization of pyrrolamide topoisomerase II inhibitors toward identification of an antibacterial clinical candidate (AZD5099)” (J Med Chem, 2014).
Converted amounts (≈) assume the structure as drawn.

How the values were obtained:
[1] = Ratio of MIC for methicillin, quinolone-resistant Staphylococcus aureus to fraction unbound in human plasma; format: ADME
Escherichia coli [2] = experiment: Antimicrobial activity against wild-type Escherichia coli Eco523 by broth microdilution/CLSI method; format: functional; settings: Escherichia coli, Eco523; read-out: MIC
Streptococcus pneumoniae = experiment: Antibacterial activity against Streptococcus pneumoniae by broth microdilution/CLSI method; format: functional; settings: Streptococcus pneumoniae; read-out: MIC
Staphylococcus aureus [3] = experiment: Antimicrobial activity against methicillin, quinolone-resistant Staphylococcus aureus by broth microdilution/CLSI method; format: functional; settings: Staphylococcus aureus; read-out: MIC
[4] = Percentage unbound in human plasma; format: ADME, cell-free
Escherichia coli [5] = experiment: Antimicrobial activity against Escherichia coli tolC- by broth microdilution/CLSI method; format: functional; settings: Escherichia coli; read-out: MIC
DNA gyrase subunit B = DNA gyrase subunit B (Staphylococcus aureus, UniProt P0A0K8); experiment: Inhibition of ATPase activity of Staphylococcus aureus GyrB
Method in brief: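 IC50 was determined against S. aureus GyrB in the routine screening assay. The enzyme concentration limits resolution below 10 nM.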

[6] = Solubility of the compound; format: physicochemical
Staphylococcus aureus [7] = experiment: Antimicrobial activity against methicillin-sensitive Staphylococcus aureus by broth microdilution/CLSI method; format: functional; settings: Staphylococcus aureus; read-out: MIC
[8] = Octanol-phosphate buffer distribution coefficient, log D of the compound at pH 7.4 by shake flask method; format: physicochemical
Haemophilus influenzae = experiment: Antimicrobial activity against Haemophilus influenzae by broth microdilution/CLSI method; format: functional; settings: Haemophilus influenzae; read-out: MIC
Moraxella catarrhalis = experiment: Antimicrobial activity against Moraxella catarrhalis by broth microdilution/CLSI method; format: functional; settings: Moraxella catarrhalis; read-out: MIC
Streptococcus pyogenes = experiment: Antimicrobial activity against Streptococcus pyogenes by broth microdilution/CLSI method; format: functional

Sequence of DNA gyrase subunit B (P0A0K8 whole entry): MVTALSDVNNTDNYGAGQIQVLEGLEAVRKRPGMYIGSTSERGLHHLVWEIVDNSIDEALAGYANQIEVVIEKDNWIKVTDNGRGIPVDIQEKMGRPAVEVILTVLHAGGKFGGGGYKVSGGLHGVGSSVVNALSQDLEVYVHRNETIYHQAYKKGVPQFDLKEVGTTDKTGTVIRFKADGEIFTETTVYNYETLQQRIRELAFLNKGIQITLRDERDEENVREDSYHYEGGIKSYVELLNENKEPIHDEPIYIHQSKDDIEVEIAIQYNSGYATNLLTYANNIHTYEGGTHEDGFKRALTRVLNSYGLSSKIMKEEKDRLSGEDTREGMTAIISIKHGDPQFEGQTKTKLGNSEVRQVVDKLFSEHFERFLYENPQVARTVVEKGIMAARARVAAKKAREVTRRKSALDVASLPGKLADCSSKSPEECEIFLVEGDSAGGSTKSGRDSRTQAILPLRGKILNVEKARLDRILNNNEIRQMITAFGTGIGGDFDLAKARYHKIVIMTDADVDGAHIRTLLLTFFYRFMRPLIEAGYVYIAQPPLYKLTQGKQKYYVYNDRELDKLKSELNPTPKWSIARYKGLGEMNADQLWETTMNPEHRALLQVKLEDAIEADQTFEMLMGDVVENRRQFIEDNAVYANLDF

SMILES | Ratio [1] | MIC (Escherichia coli [2]) | MIC (Streptococcus pneumoniae) | MIC (Staphylococcus aureus [3]) | fraction unbound [4] | MIC (Escherichia coli [5]) | IC50 (DNA gyrase subunit B) | solubility [6] | MIC (Staphylococcus aureus [7]) | logD [8] | MIC (Haemophilus influenzae) | MIC (Moraxella catarrhalis) | MIC (Streptococcus pyogenes)
CNC(=O)c1sc(N2CC[C@@H](NC(=O)c3[nH]c(C)c(Cl)c3Cl)[C@@H](OC)C2)nc1C(=O)O | > 200 | > 64 µg/mL | > 32 µg/mL | 2 µg/mL (≈ 4.08 µM) | < 0.01 | 2 µg/mL (≈ 4.08 µM) | < 10 nM | > 1000 µM | – | – | – | – | –
CO[C@H]1CN(c2nc(CO)c(C(=O)O)s2)CC[C@H]1NC(=O)c1[nH]c(C)c(Cl)c1Cl (racemic) | 17 | > 8 µg/mL | 2 µg/mL (≈ 4.32 µM) | – | 0.029 | 1 µg/mL (≈ 2.16 µM) | < 10 nM | – | > 8 µg/mL | -0.27 | 8 µg/mL (≈ 17.3 µM) | 1 µg/mL (≈ 2.16 µM) | –
CO[C@H]1CN(c2nc(-c3ccccn3)c(C(=O)O)s2)CC[C@H]1NC(=O)c1[nH]c(C)c(Cl)c1Cl | < 21 | 8 µg/mL (≈ 15.7 µM) | < 0.06 µg/mL | – | 0.003 | 0.13 µg/mL (≈ 0.255 µM) | < 9.8 nM | < 1 µM | < 0.06 µg/mL | > 2.5 | 0.5 µg/mL (≈ 0.98 µM) | < 0.06 µg/mL | < 0.06 µg/mL
CO[C@H]1CN(c2nc(C(=O)N(C)C)c(C(=O)O)s2)CC[C@H]1NC(=O)c1[nH]c(C)c(Cl)c1Cl (racemic) | > 62 | > 8 µg/mL | 4 µg/mL (≈ 7.93 µM) | > 8 µg/mL | 0.13 | 2 µg/mL (≈ 3.97 µM) | < 10 nM | > 1000 µM | 8 µg/mL (≈ 15.9 µM) | -1 | 8 µg/mL (≈ 15.9 µM) | 2 µg/mL (≈ 3.97 µM) | –
CO[C@H]1CN(c2nc(C(=O)N3CCOCC3)c(C(=O)O)s2)CC[C@H]1NC(=O)c1[nH]c(C)c(Cl)c1Cl (racemic) | > 57 | > 8 µg/mL | 2 µg/mL (≈ 3.66 µM) | > 8 µg/mL | 0.14 | 4 µg/mL (≈ 7.32 µM) | < 10 nM | 200 µM (≈ 109 µg/mL) | 8 µg/mL (≈ 14.6 µM) | -0.99 | 8 µg/mL (≈ 14.6 µM) | 2 µg/mL (≈ 3.66 µM) | –
CO[C@H]1CN(c2nc(-c3nccs3)c(C(=O)O)s2)CC[C@H]1NC(=O)c1[nH]c(C)c(Cl)c1Cl | < 6.3 | 8 µg/mL (≈ 15.5 µM) | < 0.06 µg/mL | – | < 0.01 | 0.13 µg/mL (≈ 0.252 µM) | < 9.8 nM | 16 µM (≈ 8.26 µg/mL) | < 0.06 µg/mL | 3.6 | 0.13 µg/mL (≈ 0.252 µM) | < 0.06 µg/mL | < 0.06 µg/mL
Cc1[nH]c(C(=O)N[C@@H]2CCN(c3ncc(C(=O)O)s3)CC23OCCO3)c(Cl)c1Cl | – | > 64 µg/mL | 2 µg/mL (≈ 4.34 µM) | 64 µg/mL (≈ 139 µM) | 0.075 | 1 µg/mL (≈ 2.17 µM) | 15 nM | > 1000 µM | 32 µg/mL (≈ 69.4 µM) | -0.39 | 32 µg/mL (≈ 69.4 µM) | 1 µg/mL (≈ 2.17 µM) | 2 µg/mL (≈ 4.34 µM)
CO[C@H]1CO[C@]2(CN(c3ncc(C(=O)O)s3)CC[C@H]2NC(=O)c2[nH]c(C)c(Cl)c2Cl)OC1 (relative stereo) | – | > 64 µg/mL | 0.063 µg/mL (≈ 0.125 µM) | 4 µg/mL (≈ 7.91 µM) | 0.053 | 1 µg/mL (≈ 1.98 µM) | < 10 nM | > 1000 µM | 4 µg/mL (≈ 7.91 µM) | -0.18 | 1 µg/mL (≈ 1.98 µM) | 0.13 µg/mL (≈ 0.257 µM) | 0.063 µg/mL (≈ 0.125 µM)
COCc1nc(N2CC[C@@H](NC(=O)c3[nH]c(C)c(Cl)c3Cl)[C@@H](OC)C2)sc1C(=O)O | 29 | > 8 µg/mL | 0.12 µg/mL (≈ 0.251 µM) | 1 µg/mL (≈ 2.09 µM) | 0.034 | 0.5 µg/mL (≈ 1.05 µM) | < 10 nM | > 1000 µM | 0.5 µg/mL (≈ 1.05 µM) | 0.44 | 0.35 µg/mL (≈ 0.733 µM) | 0.063 µg/mL (≈ 0.132 µM) | –
Cc1[nH]c(C(=O)N[C@@H]2CCN(c3ncc(C(=O)O)s3)CC23OCC(C)(C)CO3)c(Cl)c1Cl | – | > 64 µg/mL | < 0.063 µg/mL | 0.5 µg/mL (≈ 0.993 µM) | 0.02 | 1 µg/mL (≈ 1.99 µM) | < 10 nM | > 1000 µM | 0.5 µg/mL (≈ 0.993 µM) | 1.07 | 0.25 µg/mL (≈ 0.497 µM) | < 0.063 µg/mL | < 0.063 µg/mL
CS[C@H]1CN(c2ncc(C(=O)O)s2)CC[C@H]1NC(=O)c1[nH]c(C)c(Cl)c1Cl (racemic) | – | > 8 µg/mL | 0.016 µg/mL (≈ 0.0356 µM) | 0.25 µg/mL (≈ 0.556 µM) | 0.015 | 0.25 µg/mL (≈ 0.556 µM) | < 10 nM | > 1000 µM | 0.13 µg/mL (≈ 0.289 µM) | 0.72 | 0.13 µg/mL (≈ 0.289 µM) | < 0.008 µg/mL | 0.016 µg/mL (≈ 0.0356 µM)
CO[C@H]1CN(c2nc(-c3csc(N)n3)c(C(=O)O)s2)CC[C@H]1NC(=O)c1[nH]c(C)c(Cl)c1Cl | < 6.3 | 4 µg/mL (≈ 7.53 µM) | < 0.06 µg/mL | – | < 0.01 | < 0.06 µg/mL | < 9.8 nM | < 1 µM | < 0.06 µg/mL | 3 | 0.5 µg/mL (≈ 0.941 µM) | < 0.06 µg/mL | < 0.06 µg/mL
Cc1[nH]c(C(=O)N[C@@H]2CCN(c3ncc(C(=O)O)s3)C[C@@H]2N=[N+]=[N-])c(Cl)c1Cl (racemic) | – | 32 µg/mL (≈ 72 µM) | < 0.063 µg/mL | 0.25 µg/mL (≈ 0.563 µM) | 0.038 | < 0.063 µg/mL | < 10 nM | > 1000 µM | 0.13 µg/mL (≈ 0.293 µM) | 0.53 | < 0.063 µg/mL | < 0.063 µg/mL | < 0.063 µg/mL
CO[C@H]1CN(c2nc(C(=O)O)c(C(N)=O)s2)CC[C@H]1NC(=O)c1[nH]c(C)c(Cl)c1Cl (racemic) | 160 | > 8 µg/mL | 1 µg/mL (≈ 2.1 µM) | – | 0.005 | 1 µg/mL (≈ 2.1 µM) | < 10 nM | – | > 8 µg/mL | -0.63 | > 8 µg/mL | 2 µg/mL (≈ 4.2 µM) | –
C=C1COC2(CN(c3ncc(C(=O)O)s3)CC[C@H]2NC(=O)c2[nH]c(C)c(Cl)c2Cl)OC1 | – | > 64 µg/mL | < 0.063 µg/mL | 2 µg/mL (≈ 4.1 µM) | 0.006 | 0.5 µg/mL (≈ 1.03 µM) | < 10 nM | > 1000 µM | 1 µg/mL (≈ 2.05 µM) | 0.82 | 2 µg/mL (≈ 4.1 µM) | < 0.063 µg/mL | < 0.063 µg/mL
Cc1[nH]c(C(=O)N[C@@H]2CCN(c3ncc(C(=O)O)s3)CC23OCCCO3)c(Cl)c1Cl | – | > 64 µg/mL | 0.063 µg/mL (≈ 0.133 µM) | 4 µg/mL (≈ 8.41 µM) | 0.03 | 1 µg/mL (≈ 2.1 µM) | < 10 nM | > 1000 µM | 2 µg/mL (≈ 4.21 µM) | 0.4 | 1 µg/mL (≈ 2.1 µM) | 0.13 µg/mL (≈ 0.273 µM) | 0.063 µg/mL (≈ 0.133 µM)
CO[C@H]1CN(c2nc(-c3nccn3C)c(C(=O)O)s2)CC[C@H]1NC(=O)c1[nH]c(C)c(Cl)c1Cl | 5.2 | 8 µg/mL (≈ 15.6 µM) | < 0.06 µg/mL | – | 0.011 | < 0.06 µg/mL | < 10 nM | 12 µM (≈ 6.16 µg/mL) | < 0.06 µg/mL | > 3 | 0.25 µg/mL (≈ 0.487 µM) | < 0.06 µg/mL | < 0.06 µg/mL
